According to ChEMBL document CHEMBL1123317, “[pGlu6,Pro9]SP6-11, a selective agonist for the substance P P-receptor subtype” (J Med Chem, 1986):

How the values were obtained:
Rattus norvegicus [1] = species: Rattus norvegicus; assay: Compound was evaluated for potency in SP-E system and relative potency was determined against rat duodenum; type: functional
How it was run: (§1)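 Isolated tissue (hamster urinary bladder or rat duodenum) in 10-mL bath of Tyrode's solution gassed with 95% O2-5% CO2 at 34 °C; isotonic contraction recorded. Duodenum: peptides applied at 2-3-min intervals, contact under 30 s. Bladder: 15-30-min intervals, contact 1-3 min.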

Cricetinae gen. sp. [2] = assay: Compound was evaluated for potency in SP-E system and relative potency was determined against Hamster urinary bladder; type: functional, Cricetulus griseus; how it was run: as §1
Cavia porcellus [3] = species: Cavia porcellus; assay: Compound was evaluated for potency relative to neurokinin B against SP-N system (enteric nerves of Guinea pig ileum); type: functional
How it was run: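 Neuronal SP-N receptor of guinea pig ileum assayed after desensitizing the muscular receptor with substance P methyl ester 10⁻⁷ M (2-min preincubation). Tissue in Tyrode's solution, 95% O2-5% CO2, 34 °C; isotonic contractions; peptides at 2-3-min intervals, under 30 s contact.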

Cavia porcellus [4] = species: Cavia porcellus; assay: Compound was evaluated for effective dose against guinea pig ileum; type: functional
How it was run: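 Guinea pig ileum in 10-mL bath of Tyrode's solution, 95% O2-5% CO2, 34 °C, with atropine 10⁻⁶ M present (muscular SP-P receptor); isotonic contractions; peptides applied at 2-3-min intervals, contact under 30 s.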

Rattus norvegicus [5] = species: Rattus norvegicus; assay: Compound was evaluated for effective dose against rat duodenum; type: functional; how it was run: as §1
Cricetinae gen. sp. [6] = assay: Compound was evaluated for effective dose against hamster bladder; type: functional, Cricetulus griseus; how it was run: as §1

## CSCC[C@H](NC(=O)[C@H](CC(C)C)NC(=O)CNC(=O)[C@@H](NC(=O)[C@H](Cc1ccccc1)NC(=O)[C@H](CO)NC(=O)[C@H](CC(=O)O)NC(=O)[C@@H](NC(=O)[C@H](CCCCN)NC(=O)[C@@H](N)Cc1c[nH]cn1)[C@@H](C)O)C(C)C)C(N)=O [NEUROKININ A]
Rattus norvegicus [1]
  Relative potency: 0.3
Cricetinae gen. sp. [2]
  Relative potency: 1
Cavia porcellus [3]
  Relative potency: 0.04

## CSCC[C@H](NC(=O)[C@H](CC(C)C)NC(=O)CNC(=O)[C@@H](NC(=O)[C@H](Cc1ccccc1)NC(=O)[C@H](Cc1ccccc1)NC(=O)[C@H](CC(=O)O)NC(=O)[C@H](Cc1c[nH]cn1)NC(=O)[C@H](CCSC)NC(=O)[C@@H](N)CC(=O)O)C(C)C)C(N)=O [NEUROKININ B]
Rattus norvegicus [1]
  Relative potency: 1
Cavia porcellus [4]
  EC50: 1.5 nM
Rattus norvegicus [5]
  EC50: 6.5 nM
Cricetinae gen. sp. [2]
  Relative potency: 1
Cricetinae gen. sp. [6]
  EC50: 50 nM
Cavia porcellus [3]
  Relative potency: 1
